The source made the active and inactive calls. The rule behind the calls is not given here.
Legend:
[1] = test system: BaF3; assay: Antiproliferative activity against murine BaF3 cells expressing NPM/ALK L256T mutant by [3H]thymidine uptake assay; type: functional, cell-based; settings: Mus musculus
Outline: (§1)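 IL-3-independent BaF3 clones stably transfected (electroporation, G418 selection) with human NPM/ALK, WT or L256T; RPMI 1640 + 10% FBS, 37 °C, 5% CO2. Seeded 10^4/well, exposed to inhibitor (0-4 µM range in figure) or vehicle for 8-48 h; 3[H]-thymidine uptake.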

[2] = test system: BaF3; assay: Antiproliferative activity against murine BaF3 cells expressing wild type NPM/ALK by [3H]thymidine uptake assay; type: functional, cell-based; settings: Mus musculus; outline: as §1
[3] = test system: BaF3; assay: Induction of cell death of murine BaF3 cells expressing NPM/ALK L256T mutant by trypan blue exclusion assay; type: functional, cell-based; settings: Mus musculus
[4] = target: T1, NPM/ALK (Nucleophosmin/ALK tyrosine kinase receptor) (Homo sapiens, UniProt P06748+Q9UM73, L256T); assay: Inhibition of NPM/ALK L256T mutant kinase activity in BaF3 cells by radioenzymatic assay; type: cell-based
T1 sequence (P06748 whole entry, stated change not applied): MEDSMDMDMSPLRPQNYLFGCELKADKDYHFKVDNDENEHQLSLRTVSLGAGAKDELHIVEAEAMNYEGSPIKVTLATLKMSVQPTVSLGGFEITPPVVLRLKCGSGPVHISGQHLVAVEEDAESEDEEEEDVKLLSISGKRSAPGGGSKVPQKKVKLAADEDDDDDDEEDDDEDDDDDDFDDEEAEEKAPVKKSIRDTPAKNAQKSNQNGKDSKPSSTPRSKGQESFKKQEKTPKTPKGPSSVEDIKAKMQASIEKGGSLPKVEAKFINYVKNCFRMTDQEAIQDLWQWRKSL
T1 sequence (Q9UM73 19-1620 L256T limits assumed, stated change not applied): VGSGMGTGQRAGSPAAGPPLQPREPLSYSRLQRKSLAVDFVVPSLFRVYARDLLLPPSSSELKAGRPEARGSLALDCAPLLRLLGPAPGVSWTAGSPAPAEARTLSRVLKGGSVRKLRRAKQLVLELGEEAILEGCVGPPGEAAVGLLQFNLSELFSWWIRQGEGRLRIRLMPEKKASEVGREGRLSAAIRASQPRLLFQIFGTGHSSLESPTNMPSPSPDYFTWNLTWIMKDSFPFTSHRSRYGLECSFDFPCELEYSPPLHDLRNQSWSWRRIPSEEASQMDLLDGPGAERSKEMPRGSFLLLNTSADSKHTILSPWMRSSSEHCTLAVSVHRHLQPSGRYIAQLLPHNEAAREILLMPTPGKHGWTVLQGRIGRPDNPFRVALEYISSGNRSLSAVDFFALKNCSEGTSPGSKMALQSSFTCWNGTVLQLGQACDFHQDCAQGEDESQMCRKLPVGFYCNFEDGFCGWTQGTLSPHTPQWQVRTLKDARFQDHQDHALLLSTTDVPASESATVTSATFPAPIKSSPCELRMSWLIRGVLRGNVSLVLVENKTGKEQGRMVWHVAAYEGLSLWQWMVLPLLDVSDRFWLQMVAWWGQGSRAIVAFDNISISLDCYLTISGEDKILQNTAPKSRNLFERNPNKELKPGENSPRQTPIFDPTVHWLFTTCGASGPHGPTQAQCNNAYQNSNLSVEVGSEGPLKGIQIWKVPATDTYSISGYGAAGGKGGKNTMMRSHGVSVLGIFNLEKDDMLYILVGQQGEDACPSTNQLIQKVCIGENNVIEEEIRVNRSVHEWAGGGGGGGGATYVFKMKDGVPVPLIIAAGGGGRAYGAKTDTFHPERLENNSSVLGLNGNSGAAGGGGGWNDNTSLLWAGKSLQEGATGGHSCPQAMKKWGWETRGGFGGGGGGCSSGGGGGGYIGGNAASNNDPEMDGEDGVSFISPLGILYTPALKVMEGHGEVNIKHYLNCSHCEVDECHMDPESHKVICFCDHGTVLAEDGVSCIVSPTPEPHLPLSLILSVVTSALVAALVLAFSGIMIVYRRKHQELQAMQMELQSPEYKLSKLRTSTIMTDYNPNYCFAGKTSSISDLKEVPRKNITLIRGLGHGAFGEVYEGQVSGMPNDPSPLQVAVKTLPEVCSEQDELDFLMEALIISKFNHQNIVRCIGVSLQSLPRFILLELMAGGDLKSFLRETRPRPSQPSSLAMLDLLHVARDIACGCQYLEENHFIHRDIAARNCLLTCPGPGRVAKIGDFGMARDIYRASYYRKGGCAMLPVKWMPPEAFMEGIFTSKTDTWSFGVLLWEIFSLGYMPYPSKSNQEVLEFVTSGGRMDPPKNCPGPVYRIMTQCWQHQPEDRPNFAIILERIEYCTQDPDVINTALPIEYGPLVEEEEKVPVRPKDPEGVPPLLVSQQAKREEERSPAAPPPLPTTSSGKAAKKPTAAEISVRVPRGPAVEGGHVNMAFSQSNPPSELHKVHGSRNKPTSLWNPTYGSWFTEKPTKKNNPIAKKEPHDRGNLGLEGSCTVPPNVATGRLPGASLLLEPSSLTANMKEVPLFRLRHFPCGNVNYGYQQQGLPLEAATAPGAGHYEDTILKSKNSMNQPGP

[5] = target: T2, NPM/ALK (Nucleophosmin/ALK tyrosine kinase receptor) (Homo sapiens, UniProt Q9UM73); assay: Inhibition of wild type NPM/ALK kinase activity in BaF3 cells by radioenzymatic assay; type: cell-based
T2 sequence (Q9UM73 whole entry): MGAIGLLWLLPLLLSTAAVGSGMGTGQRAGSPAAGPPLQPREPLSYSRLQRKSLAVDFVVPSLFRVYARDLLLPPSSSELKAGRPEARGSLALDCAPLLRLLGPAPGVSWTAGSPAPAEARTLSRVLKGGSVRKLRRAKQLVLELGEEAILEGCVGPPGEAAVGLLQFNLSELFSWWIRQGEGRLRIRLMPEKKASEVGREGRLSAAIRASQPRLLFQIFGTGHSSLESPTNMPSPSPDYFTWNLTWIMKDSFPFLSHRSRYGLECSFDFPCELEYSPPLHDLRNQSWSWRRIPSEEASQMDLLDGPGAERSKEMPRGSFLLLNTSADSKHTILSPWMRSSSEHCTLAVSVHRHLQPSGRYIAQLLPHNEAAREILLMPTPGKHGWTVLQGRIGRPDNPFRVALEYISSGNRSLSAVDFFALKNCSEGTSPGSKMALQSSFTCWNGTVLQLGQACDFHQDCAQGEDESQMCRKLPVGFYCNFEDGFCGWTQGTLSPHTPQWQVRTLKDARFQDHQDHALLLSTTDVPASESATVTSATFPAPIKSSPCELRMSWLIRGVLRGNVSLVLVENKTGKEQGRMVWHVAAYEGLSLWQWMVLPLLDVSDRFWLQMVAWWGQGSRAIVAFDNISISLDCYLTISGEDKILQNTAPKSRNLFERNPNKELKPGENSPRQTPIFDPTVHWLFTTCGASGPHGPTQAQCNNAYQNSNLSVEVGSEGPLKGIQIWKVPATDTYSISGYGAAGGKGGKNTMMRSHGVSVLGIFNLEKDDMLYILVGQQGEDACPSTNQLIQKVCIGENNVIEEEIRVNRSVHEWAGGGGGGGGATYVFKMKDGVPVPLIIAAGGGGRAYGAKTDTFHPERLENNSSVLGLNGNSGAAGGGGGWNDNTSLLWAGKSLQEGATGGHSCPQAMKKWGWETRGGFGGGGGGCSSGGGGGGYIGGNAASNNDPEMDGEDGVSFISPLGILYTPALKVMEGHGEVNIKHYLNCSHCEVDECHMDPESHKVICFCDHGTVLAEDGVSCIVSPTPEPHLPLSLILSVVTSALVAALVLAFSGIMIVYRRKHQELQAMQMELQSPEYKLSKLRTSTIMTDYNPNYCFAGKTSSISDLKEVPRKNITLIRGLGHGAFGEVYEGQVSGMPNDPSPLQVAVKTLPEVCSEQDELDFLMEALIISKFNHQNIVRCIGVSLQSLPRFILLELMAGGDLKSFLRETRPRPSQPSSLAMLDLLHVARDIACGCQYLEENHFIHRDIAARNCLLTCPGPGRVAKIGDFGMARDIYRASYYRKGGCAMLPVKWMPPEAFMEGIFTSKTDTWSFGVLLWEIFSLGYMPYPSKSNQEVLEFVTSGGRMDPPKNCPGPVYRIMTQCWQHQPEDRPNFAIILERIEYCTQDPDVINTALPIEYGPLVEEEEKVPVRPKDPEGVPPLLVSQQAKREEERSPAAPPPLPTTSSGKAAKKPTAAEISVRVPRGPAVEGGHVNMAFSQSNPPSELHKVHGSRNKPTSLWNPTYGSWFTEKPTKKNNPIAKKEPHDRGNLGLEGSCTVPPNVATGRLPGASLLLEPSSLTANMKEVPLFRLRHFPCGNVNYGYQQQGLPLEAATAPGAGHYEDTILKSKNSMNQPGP
T2 sequence (P06748 whole entry, further chain): as the sequence (P06748 whole entry, stated change not applied) above

[6] = target: T1, NPM/ALK (Nucleophosmin/ALK tyrosine kinase receptor); assay: Inhibition of NPM/ALK L256T mutant autophosphorylation activity in BaF3 cells by antiphosphotyrosine immunoblotting assay; type: cell-based
[7] = target: T2, NPM/ALK (Nucleophosmin/ALK tyrosine kinase receptor); assay: Inhibition of wild type NPM/ALK autophosphorylation activity in BaF3 cells by antiphosphotyrosine immunoblotting assay; type: cell-based

| SMILES | IC50 [1] [µM] | IC50 [2] [µM] | Activity [3] | IC50 [4] [µM] | IC50 [5] [µM] | IC50 [6] [µM] | IC50 [7] [µM] |
| --- | --- | --- | --- | --- | --- | --- | --- |
| CSc1cccc(Nc2ncc3cc(-c4c(Cl)cccc4Cl)c(=O)n(C)c3n2)c1 | 1.8 | 2 | Active |  |  |  |  |
| COc1cc(Nc2c(C#N)cnc3cc(OCCCN4CCN(C)CC4)c(OC)cc23)c(Cl)cc1Cl [BOSUTINIB] | 0.2 | 1 | Active | 0.15 | > 10 | 0.2 | > 20 |
| Cc1ccc(NC(=O)c2ccc(CN3CCN(C)CC3)cc2)cc1Nc1nccc(-c2cccnc2)n1 [IMATINIB] | 9.1 | 7.1 |  |  |  |  |  |

— ChEMBL document CHEMBL1137261, “Structural insights into the ATP binding pocket of the anaplastic lymphoma kinase by site-directed mutagenesis, inhibitor binding analysis, and homology modeling” (J Med Chem, 2006)
